Data on 83 variants can be found in the RNAGym collection of RNA variant scans (doi:10.1126/science.aae0568).

B1: tRNA (parent)
chain: GUUCCGUUGGCGUAAUGGUAACGCGUCUCCCUCCUAAGGAGAAGACUGCGGGUUCGAGUCCCGUACGGAACG

Variants at the floor of the assay were thinned out. Some results are limits rather than exact numbers.

In this series the parent is B1. The series is described as follows: yeast fitness relative to wild type (ratio to wild type); higher = fitter; tRNA-Arg(CCU), competitive growth, 37 C, YPD. The essentials: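 Variants of the tRNA-Arg(CCU) gene, chemically synthesised with a 3% per-site mutation rate at 69 sites, were placed at the native genomic locus in Saccharomyces cerevisiae. The pooled strains were competed in YPD at 37°C for 24 hours in six parallel replicates. Gene amplicons from the start population and from each end population were read by 100-nucleotide paired-end sequencing. Darwinian fitness relative to wild type came from changes in genotype frequencies; genotypes needed ≥ 100 starting reads, and estimates < 0.5 were set to 0.5.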
Regarding C5G C34G C62U, the yeast fitness was 0.531.

For the variant C5G A20U C62G, the yeast fitness is ≤ 0.5.

Consider C5G C22U U26G U32A U35A A69C, for which the yeast fitness is ≤ 0.5.

Turning to C5A U13C G18A C31G C46U, the yeast fitness is ≤ 0.5.

On to C5G A21G C33A G68C A69U, for which the yeast fitness is ≤ 0.5.

For the variant C5G A42C A57C G68U, the yeast fitness is ≤ 0.5.

For C5G A21G U32C A69C, the yeast fitness was ≤ 0.5.

C5G C22G G39C A57U: the yeast fitness was 0.723.

Turning to C5G C33G A40U A65C, the yeast fitness is ≤ 0.5.

Regarding C5G C22G C55A A65U, the yeast fitness amounted to 0.63.

As for C5G A20G A36G C66A, the yeast fitness was ≤ 0.5.

On to C5G C27U C49A U54C C60G, for which the yeast fitness is ≤ 0.5.

With C5G C46G C49G C62A, the yeast fitness was ≤ 0.5.

Turning to C5G C11G A15C A45U C49U, the yeast fitness was ≤ 0.5.

Turning to C5G C11A A20C C22G C30U C31G C61A G67A, the yeast fitness is ≤ 0.5.

C5G C31A A37C G48A G58C G68C: the yeast fitness is ≤ 0.5.

Regarding C5A U35C G44A G48C C55G A70C, the yeast fitness is ≤ 0.5.

With C5G C30U G50C, the yeast fitness is ≤ 0.5.

As to C5G C30U U32C G44C, the yeast fitness is ≤ 0.5.

In the case of C5G C22A U26C C33G, the yeast fitness was 0.564.

As to C5G C11U G25C, the yeast fitness is 0.571.

In the case of C5G C24U A45G, the yeast fitness turned out to be 0.799.

On to C5G A14U C24G A70U, for which the yeast fitness was ≤ 0.5.

For the variant C5G C11A U16A A21U G67A, the yeast fitness was ≤ 0.5.

On to C5G C24G C34G C46U C61A A70U, for which the yeast fitness is ≤ 0.5.

C5G A14G: the yeast fitness was determined as 0.999.

With C5G C27G C55G, the yeast fitness is ≤ 0.5.

With C5G C30A, the yeast fitness is 0.736.

As to C5G C34G C61A, the yeast fitness was ≤ 0.5.

As to C5G C29G U32A A37U, the yeast fitness was ≤ 0.5.

As to C5A U16C C22U, the yeast fitness turned out to be 0.612.

In the case of C5G C11U U47A G68C, the yeast fitness was ≤ 0.5.

As to C5A U35C A36U, the yeast fitness turned out to be 0.57.

Consider C5G C31G A42U, for which the yeast fitness was 0.623.

For the variant C5G C11A A14G G25C C29G C60A, the yeast fitness was ≤ 0.5.

Turning to C5G C11A A14G G25C C29G C60G, the yeast fitness was ≤ 0.5.

With C5G A21U C29A U64C, the yeast fitness was ≤ 0.5.

As for C5G C22U C29G, the yeast fitness is 0.659.

As to C5G A20C C27G G67U, the yeast fitness was ≤ 0.5.

Regarding C5A U26A G51C C61G, the yeast fitness was ≤ 0.5.

Turning to C5G A14G A36U, the yeast fitness was determined as 0.647.

As to C5G A43C G48A U59G, the yeast fitness is ≤ 0.5.

As to C5G A14C A37G, the yeast fitness was ≤ 0.5.

As to C5G C27U G44C G48C, the yeast fitness is ≤ 0.5.

Take C5A U16C C30A A45U G50C G63A: the yeast fitness is ≤ 0.5.

For C5G A21G U32C U47A G68A, the yeast fitness was ≤ 0.5.

For C5A U16G C27U C29U A36U G41A C49U C66U, the yeast fitness is ≤ 0.5.

Regarding C5G A20U A65G, the yeast fitness is 0.65.

For the variant C5G A20G C55G, the yeast fitness came out at 0.538.

Turning to C5G C11G G12A C46U, the yeast fitness is ≤ 0.5.

For C5G A21U A43G C62A, the yeast fitness was ≤ 0.5.

For C5G A14U A36C C61G C62A A69C, the yeast fitness was ≤ 0.5.

For the variant C5G A15G C24G C60A, the yeast fitness was ≤ 0.5.

Take C5G C11G A40G C60G: the yeast fitness turned out to be 0.588.

On to C5A U28A C31U G51C, for which the yeast fitness was ≤ 0.5.

Regarding C5G C22A U26C C33G U64A G67C, the yeast fitness amounted to 0.544.

C5G C11A U19C A20C C33A C61G C66U A69U: the yeast fitness is ≤ 0.5.

For C5G C31U C33U A57U, the yeast fitness was ≤ 0.5.

For the variant C5G C30G C33G A37U C61G, the yeast fitness is ≤ 0.5.

As to C5G C30U G67C, the yeast fitness came out at 0.938.

Take C5A U54A: the yeast fitness was 0.699.

Take C5G A21G A45U A69U: the yeast fitness is 0.634.

In the case of C5G A14C C29A C31G U54A A70U, the yeast fitness was 0.545.

C5A U16A G39A A45G G50A: the yeast fitness was ≤ 0.5.

For the variant C5G A14U G18A A21U A42C G48C, the yeast fitness is ≤ 0.5.

Regarding C5A U19C C27U C29G C34A A42C U54A, the yeast fitness is ≤ 0.5.

Regarding C5G C11A A15G G18A C30G G68A, the yeast fitness was ≤ 0.5.

On to C5G A14U G25A C33A C61U, for which the yeast fitness is ≤ 0.5.

Regarding C5G C34A C49U, the yeast fitness was ≤ 0.5.

For the variant C5G C31A A45U, the yeast fitness turned out to be 0.584.

For C5A U19G C31G U53A, the yeast fitness was 0.775.

Take C5G C30A A40G A70U: the yeast fitness was ≤ 0.5.

Turning to C5G A14C G25A U32C G41C G50A C61G, the yeast fitness was ≤ 0.5.

C5G C31U A36C G38A: the yeast fitness came to 0.557.

With C5G C11G A40G, the yeast fitness is 0.556.

As to C5G C27U G41C, the yeast fitness was ≤ 0.5.

As for C5G C33A C34G G50A, the yeast fitness is ≤ 0.5.

For the variant C5G C11G A20C C33U C34U C61G, the yeast fitness turned out to be 0.529.

Turning to C5G C29A G58C U64G, the yeast fitness worked out at 0.545.

As to C5G C29U C66U, the yeast fitness stood at 0.57.

For the variant C5G C24G C30G C31U U35A A36U G44A G63C, the yeast fitness came out at 0.966.

For the variant C5G C33A A37C C61U C62A, the yeast fitness was ≤ 0.5.

Take C5A U26A C27G C30G A36U G38C C46U C49G A65U: the yeast fitness was ≤ 0.5.
